Values after ≈ are worked out from the molar mass of the structure shown.
Tests used:
[1] = tested on: Trypanosoma brucei rhodesiense; experiment: Antitrypanosomal activity against trypomastigotes of Trypanosoma brucei rhodesiense […] after 72 hrs by alamar blue assay; assay type: functional, organism-based; details: STIB 900, L6, 72 h
Method in brief: (§1)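 In vitro screens of parasites and host cells: T. b. rhodesiense STIB900 trypomastigotes, T. cruzi Tulahuen C4 intracellular amastigotes, L. donovani MHOM-ET-67/L82 axenic amastigotes, P. falciparum K1 erythrocytic stage, and L6 rat skeletal myoblasts […] for toxicity. […] Values are means of two independent determinations.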

Trypanosoma cruzi = experiment: Antitrypanosomal activity against intracellular amastigote stage of Trypanosoma cruzi Tulahuen C2C4 infected in rat L6 cells after 96 hrs by spectrophotometric analysis; assay type: functional, organism-based; details: Tulahuen C2C4, L6, 96 h
Method in brief: (§2)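 In vitro screens of parasites and host cells: T. b. rhodesiense STIB900 trypomastigotes, T. cruzi Tulahuen C4 intracellular amastigotes, L. donovani MHOM-ET-67/L82 axenic amastigotes, P. falciparum K1 erythrocytic stage, and L6 rat skeletal myoblasts […] for toxicity. Values are means of two independent determinations.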

Leishmania donovani = experiment: Antileishmanial activity against axenic amastigote stage of Leishmania donovani […] after 72 hrs by alamar blue assay; assay type: functional, organism-based; details: MHOM/ET/67/L82, L6, 72 h; method in brief: as §2
Plasmodium falciparum = experiment: Antimalarial activity against chloroquine and pyrimethamine-resistant Plasmodium falciparum […] assessed as [3H]-hypoxanthine incorporation after 48 hrs by liquid scintillation counting; assay type: functional, organism-based; method in brief: as §1
L6 = experiment: Cytotoxicity against rat L6 cells after 72 hrs by alamar blue assay; assay type: cell-based; details: L6, 72 h; method in brief: as §1
[2] = Selectivity index, ratio of IC50 for rat L6 cells to IC50 for trypomastigotes of Trypanosoma brucei rhodesiense STIB 900; assay type: toxicity, cell-based; details: read-out: Ratio IC50
Method in brief: (§3)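 Selectivity index is calculated as the L6 myoblast IC50 divided by the IC50 against the respective parasite. Both IC50s are in µg/mL and are means of two independent determinations.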

[3] = Selectivity index, ratio of IC50 for rat L6 cells to IC50 for intracellular amastigote stage of Trypanosoma cruzi Tulahuen C2C4; assay type: toxicity, cell-based; details: read-out: Ratio IC50; method in brief: as §3
[4] = Selectivity index, ratio of IC50 for rat L6 cells to IC50 for axenic amastigote stage of Leishmania donovani MHOM/ET/67/L82; assay type: toxicity, cell-based; details: read-out: Ratio IC50; method in brief: as §3
[5] = Selectivity index, ratio of IC50 for rat L6 cells to IC50 for chloroquine and pyrimethamine-resistant Plasmodium falciparum K1; assay type: toxicity, cell-based; details: read-out: Ratio IC50; method in brief: as §3

Row | Compound | IC50 [1] | IC50 (Trypanosoma cruzi) | IC50 (Leishmania donovani) | IC50 (Plasmodium falciparum) | IC50 (L6) | selectivity ratio [2] | selectivity ratio [3] | selectivity ratio [4] | selectivity ratio [5]
1 | O=C(NC(=O)c1ccccc1O)c1ccc(C(F)(F)F)cc1 | 70 µg/mL (≈ 226 µM) | 50 µg/mL (≈ 162 µM) | 0.57 µg/mL (≈ 1.84 µM) | 3.8 µg/mL (≈ 12.3 µM) | 13 µg/mL (≈ 42 µM) | – | – | – | –
2 | Cc1ccc(C(=O)NC(=O)c2ccccc2O)cc1 | > 100 µg/mL | 38 µg/mL (≈ 149 µM) | 3.2 µg/mL (≈ 12.5 µM) | 1.4 µg/mL (≈ 5.48 µM) | 46 µg/mL (≈ 180 µM) | < 0.46 | 1.2 | 14 | 33
3 | CC(C)c1ccc(C(=O)NC(=O)c2ccccc2O)cc1 | 65 µg/mL (≈ 229 µM) | 2 µg/mL (≈ 7.06 µM) | 1.3 µg/mL (≈ 4.59 µM) | 1.5 µg/mL (≈ 5.29 µM) | 19 µg/mL (≈ 67.1 µM) | 0.29 | 9.5 | 14 | 12
4 | Nc1ccc(C(=O)NC(=O)c2ccccc2O)cc1 | 46 µg/mL (≈ 180 µM) | 40 µg/mL (≈ 156 µM) | 7.8 µg/mL (≈ 30.4 µM) | 3.9 µg/mL (≈ 15.2 µM) | 39 µg/mL (≈ 152 µM) | 0.84 | 0.98 | 5 | 10
5 | COC(=O)CCC(=O)Nc1ccc(C(=O)NC(=O)c2ccccc2O)cc1 | > 50 µg/mL | > 50 µg/mL | 22 µg/mL (≈ 59.4 µM) | 21 µg/mL (≈ 56.7 µM) | > 50 µg/mL | – | – | > 2.3 | > 2.4
6 | CC(C)(C)c1ccc(C(=O)NC(=O)c2ccccc2O)cc1 | 61 µg/mL (≈ 205 µM) | 6 µg/mL (≈ 20.2 µM) | 0.14 µg/mL (≈ 0.471 µM) | 0.029 µg/mL (≈ 0.0975 µM) | 2.3 µg/mL (≈ 7.73 µM) | 0.038 | 0.38 | 17 | 80
7 | O=C(NC(=O)c1ccccc1O)c1ccc(-c2ccccc2)cc1 | 87 µg/mL (≈ 274 µM) | 7.7 µg/mL (≈ 24.3 µM) | 7.4 µg/mL (≈ 23.3 µM) | 3.9 µg/mL (≈ 12.3 µM) | > 100 µg/mL | > 1.2 | > 13 | > 14 | > 26
8 | O=C(NC(=O)c1ccccc1O)c1ccc(F)cc1 | 64 µg/mL (≈ 247 µM) | 51 µg/mL (≈ 197 µM) | 1.6 µg/mL (≈ 6.17 µM) | 1.5 µg/mL (≈ 5.79 µM) | 38 µg/mL (≈ 147 µM) | 0.6 | 0.75 | 23 | 25
9 | O=C(NC(=O)c1ccccc1O)c1ccc(OC(F)(F)F)cc1 | 65 µg/mL (≈ 200 µM) | 72 µg/mL (≈ 221 µM) | 5.3 µg/mL (≈ 16.3 µM) | 22 µg/mL (≈ 67.6 µM) | 84 µg/mL (≈ 258 µM) | – | – | – | –
10 | N#Cc1ccc(C(=O)NC(=O)c2ccccc2O)cc1 | > 100 µg/mL | 100 µg/mL (≈ 376 µM) | 12 µg/mL (≈ 45.1 µM) | 14 µg/mL (≈ 52.6 µM) | 55 µg/mL (≈ 207 µM) | < 0.55 | 0.55 | 4.7 | 3.9
11 | CS(=O)(=O)c1ccc(C(=O)NC(=O)c2ccccc2O)cc1 | > 100 µg/mL | 51 µg/mL (≈ 160 µM) | > 100 µg/mL | 38 µg/mL (≈ 119 µM) | > 100 µg/mL | – | > 2 | – | > 2.7
12 | O=C(NC(=O)c1ccccc1O)c1ccc([N+](=O)[O-])cc1 | > 100 µg/mL | 56 µg/mL (≈ 196 µM) | 11 µg/mL (≈ 38.4 µM) | 22 µg/mL (≈ 76.9 µM) | 53 µg/mL (≈ 185 µM) | < 0.53 | 0.94 | 4.9 | 2.4
13 | COC(=O)c1ccc(C(=O)NC(=O)c2ccccc2O)cc1 | > 50 µg/mL | 20 µg/mL (≈ 66.8 µM) | > 50 µg/mL | 2.9 µg/mL (≈ 9.69 µM) | 42 µg/mL (≈ 140 µM) | < 0.83 | 2.1 | < 0.83 | 14
14 | COc1ccc(C(=O)NC(=O)c2ccccc2O)cc1 | 50 µg/mL (≈ 184 µM) | 31 µg/mL (≈ 114 µM) | 1.7 µg/mL (≈ 6.27 µM) | 1.6 µg/mL (≈ 5.9 µM) | 39 µg/mL (≈ 144 µM) | 0.78 | 1.3 | 23 | 24
15 | CCOc1ccc(C(=O)NC(=O)c2ccccc2O)cc1 | 60 µg/mL (≈ 210 µM) | 4.1 µg/mL (≈ 14.4 µM) | 0.45 µg/mL (≈ 1.58 µM) | 1 µg/mL (≈ 3.51 µM) | 17 µg/mL (≈ 59.6 µM) | 0.28 | 4.1 | 37 | 17
16 | CCCCOc1ccc(C(=O)NC(=O)c2ccccc2O)cc1 | 55 µg/mL (≈ 176 µM) | 11 µg/mL (≈ 35.1 µM) | 0.94 µg/mL (≈ 3 µM) | 0.26 µg/mL (≈ 0.83 µM) | 13 µg/mL (≈ 41.5 µM) | 0.23 | 1.2 | 14 | 50
17 | O=C(NC(=O)c1ccccc1O)c1ccc(OCc2ccccc2)cc1 | 62 µg/mL (≈ 178 µM) | 4.4 µg/mL (≈ 12.7 µM) | 1.5 µg/mL (≈ 4.32 µM) | 4.1 µg/mL (≈ 11.8 µM) | 64 µg/mL (≈ 184 µM) | 1 | 15 | 42 | 16
18 | CN(C)c1ccc(C(=O)NC(=O)c2ccccc2O)cc1 | 81 µg/mL (≈ 285 µM) | 37 µg/mL (≈ 130 µM) | 18 µg/mL (≈ 63.3 µM) | 0.49 µg/mL (≈ 1.72 µM) | 54 µg/mL (≈ 190 µM) | 0.66 | 1.4 | 3 | 110
19 | CCN(CC)c1ccc(C(=O)NC(=O)c2ccccc2O)cc1 | > 50 µg/mL | 2.8 µg/mL (≈ 8.96 µM) | 0.91 µg/mL (≈ 2.91 µM) | 0.005 µg/mL (≈ 0.016 µM) | 8.2 µg/mL (≈ 26.3 µM) | – | – | – | –
20 | O=C(NC(=O)c1ccccc1O)c1ccc(N2CCOCC2)cc1 | > 50 µg/mL | > 50 µg/mL | 16 µg/mL (≈ 49 µM) | 0.18 µg/mL (≈ 0.552 µM) | > 50 µg/mL | – | – | > 3.1 | > 272
21 | O=C(CCCCCCC(=O)Nc1ccc(C(=O)NC(=O)c2ccccc2O)cc1)NO | 65 µg/mL (≈ 152 µM) | 49 µg/mL (≈ 115 µM) | > 100 µg/mL | 3.5 µg/mL (≈ 8.19 µM) | > 100 µg/mL | > 1.5 | > 2.1 | – | > 29
22 | CCc1ccc(C(=O)Nc2n[nH]c3ccccc23)cc1 | 8.2 µg/mL (≈ 30.9 µM) | 8.9 µg/mL (≈ 33.5 µM) | 3 µg/mL (≈ 11.3 µM) | 8.5 µg/mL (≈ 32 µM) | 8.2 µg/mL (≈ 30.9 µM) | – | – | – | –
23 | CCc1ccc(-c2noc(-c3ccccc3O)n2)cc1 | 61 µg/mL (≈ 229 µM) | 39 µg/mL (≈ 146 µM) | – | 27 µg/mL (≈ 101 µM) | > 100 µg/mL | > 1.6 | > 2.6 | > 1 | > 3.7
24 | Nc1nc(N)nc(Nc2ccc([As]3SCC(CO)S3)cc2)n1 (centres undefined) [MELARSOPROL] | 0.005 µg/mL | – | – | – | – | – | – | – | –

Source: ChEMBL document CHEMBL2034972, “Synthesis, biological evaluation, and structure-activity relationships of N-benzoyl-2-hydroxybenzamides as agents active against P. falciparum (K1 strain), Trypanosomes, and Leishmania” (J Med Chem, 2012)
